Reference: ChEMBL document CHEMBL1629555, “Antimalarial activity of phenylthiazolyl-bearing hydroxamate-based histone deacetylase inhibitors” (Antimicrob Agents Chemother, 2008)
Values after ≈ are worked out from the molar mass of the structure shown. Active and inactive are the calls of the source. No cut-off for these calls is given here.

Tests used:
Plasmodium falciparum [1] = experiment: Antimalarial activity against drug-resistant Plasmodium falciparum W2; assay type: functional, organism-based
Plasmodium falciparum [2] = experiment: Antimalarial activity against drug-resistant Plasmodium falciparum D6 infected in Aotus lemurinus lemurinus monkey; assay type: functional, organism-based
Plasmodium falciparum [3] = experiment: Antimalarial activity against drug-resistant Plasmodium falciparum TM90C2A; assay type: functional, organism-based
Plasmodium falciparum [4] = experiment: Antimalarial activity against drug-resistant Plasmodium falciparum TM91C235; assay type: functional, organism-based
[5] = target: T1, Histone deacetylase (Plasmodium falciparum 3D7) (UniProt Q7K6A1); experiment: Inhibition of Plasmodium falciparum 3D7 histone deacetylase infected in human erythrocytes assessed as alteration of histone H3 acetylation at 100 nM after 3.5 hrs by SDS-PAGE; assay type: cell-based
T1 sequence (whole entry): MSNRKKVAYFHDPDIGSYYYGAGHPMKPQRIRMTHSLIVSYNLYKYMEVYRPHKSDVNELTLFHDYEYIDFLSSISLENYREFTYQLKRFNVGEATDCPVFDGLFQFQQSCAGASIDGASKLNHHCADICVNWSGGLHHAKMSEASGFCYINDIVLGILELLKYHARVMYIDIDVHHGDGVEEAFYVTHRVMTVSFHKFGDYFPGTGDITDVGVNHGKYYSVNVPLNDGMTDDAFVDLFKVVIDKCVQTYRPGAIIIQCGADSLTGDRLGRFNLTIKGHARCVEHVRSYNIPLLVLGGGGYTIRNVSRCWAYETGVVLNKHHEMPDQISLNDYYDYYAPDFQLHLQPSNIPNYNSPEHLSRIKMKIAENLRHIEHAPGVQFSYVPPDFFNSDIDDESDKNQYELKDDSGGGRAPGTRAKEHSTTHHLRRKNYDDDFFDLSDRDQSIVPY
Procedure, shortened: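 About 3 × 10^9 erythrocytes infected with late-trophozoite P. falciparum 3D7 were exposed to compound or to DMSO vehicle for 3.5 h at 37°C, and an untreated sample was taken at the start. Histones were extracted, about 6 × 10^8 parasites were loaded per lane on SDS–15% PAGE, and loading was checked by silver stain. Western blots were probed with anti-tetraacetyl-H4 and anti-diacetyl-H3 antisera and detected by ECL.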

Plasmodium falciparum [6] = experiment: Antimalarial activity against Plasmodium falciparum infected in mouse RAW264.7 cells; assay type: functional, organism-based
[7] = Cytotoxicity against mouse RAW264.7 cells by MTT assay; assay type: cell-based; conditions: read-out: LD50 (the source's name)
Procedure, shortened: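 LC50 in RAW macrophages was determined by MTT assay, given as the mean of 2–4 experiments with range. Selectivity index = RAW LC50 / lowest P. falciparum IC50.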

[8] = Selectivity index, ratio of LC50 for mouse RAW264.7 cells to IC50 for Plasmodium falciparum; conditions: RAW264.7 cells
[9] = Cytotoxicity against african green monkey Vero cells by MTT assay; assay type: cell-based; conditions: chlorocebus sabaeus, read-out: LC50 (the source's name)
Plasmodium falciparum [10] = experiment: Antimalarial activity against Plasmodium falciparum at 1 nM after 48 hrs; assay type: functional, organism-based
Procedure, shortened: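 P. falciparum-infected erythrocytes were exposed to 1 nM for 3.5 h, then washed and returned to culture. Growth was scored 48 h later relative to matched untreated controls.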

[11] = target: T1, Histone deacetylase (Plasmodium falciparum 3D7); experiment: Inhibition of Plasmodium falciparum 3D7 histone deacetylase infected in human erythrocytes assessed as alteration of histone H3 acetylation at 1.8 to 1000 nM after 3.5 hrs by SDS-PAGE; assay type: cell-based
Procedure, shortened: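 About 3 × 10^9 late-trophozoite 3D7-infected erythrocytes were incubated with compound or DMSO vehicle for 3.5 h at 37°C, with an untreated sample taken at the start. Histones (about 6 × 10^8 parasites per lane) were run on SDS–15% PAGE, with silver stain as the loading check. Western blots were probed with anti-(tetra)acetyl-H4 and anti-(di)acetyl-H3 antisera (1:2,000) and read by ECL.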

Plasmodium falciparum [12] = experiment: Antimicrobial activity against Plasmodium falciparum; assay type: functional
Procedure, shortened: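 Labeled-hypoxanthine growth inhibition assay against strains W2, D6, TM91C235 and TM90C2A, reporting IC50. Values are single determinations, or the mean of duplicates for some compounds against D6, W2 and C235. Mefloquine and chloroquine served as assay-validity controls.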

Plasmodium falciparum [13] = experiment: Antimalarial activity against Plasmodium falciparum infected mouse assessed as reduction in parasitemia at 50 mg/kg, ip; assay type: functional, organism-based; parameters: dose 50 mg/kg
Mus musculus [14] = experiment: AUC in ICR mouse at 50 mg/kg/day, sc assessed as metabolite W308393 level by LC/MS analysis; assay type: ADME, organism-based, Plasma; parameters: route subcutaneous; conditions: in vivo
Procedure, shortened: (§1)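 Male ICR mice, 8 weeks old, got one 50 mg/kg dose either orally or subcutaneously, with three groups of six mice per route. One mouse per group was killed at 15, 30 and 60 min and at 3, 6 and 24 h. Plasma was deproteinized with 2 volumes of acetonitrile and analysed by LC-MS/MS on a C18 column against 0–500 ng/ml standards, with parent and acid metabolite measured in the same sample. Each six-mouse group was treated as one "animal" and fitted to a two-compartment model. AUC was taken by the linear trapezoidal rule extrapolated to infinity, and Cmax and Tmax were read per "animal".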

Mus musculus [15] = experiment: AUC in ICR mouse at 50 mg/kg/day, po assessed as metabolite W308393 level by LC/MS analysis; assay type: ADME, organism-based, Plasma; parameters: route oral; conditions: in vivo; procedure, shortened: as §1

Row | Structure (SMILES) | IC50 (Plasmodium falciparum [1]) | IC50 (Plasmodium falciparum [2]) | IC50 (Plasmodium falciparum [3]) | IC50 (Plasmodium falciparum [4]) | further results
1 | Nc1ccc(-c2csc(NC(=O)CCCCCCC(=O)NO)n2)cc1 | 9.4 nM | 9.8 nM | 9.9 nM | 19.6 nM | –
2 | COc1cccc(-c2csc(NC(=O)CCCCCCC(=O)NO)n2)c1 | 11.3 nM | 14.9 nM | 10.3 nM | 6.2 nM | –
3 | CC(/C=C/C(=O)NO)=C\[C@@H](C)C(=O)c1ccc(N(C)C)cc1 | – | – | – | – | inhibition [5]: Active
4 | Nc1ccccc1-c1csc(NC(=O)CCCCCCC(=O)NO)n1 | 38.7 nM | 34.2 nM | 30.3 nM | 41.9 nM | –
5 | O=C(CCCCCCC(=O)Nc1nc(-c2ccccc2)cs1)NO | 13.4 nM | 11.8 nM | 8.8 nM | 16.7 nM | –
6 | CN(CCO)c1ccc(-c2csc(NC(=O)CCCCCCC(=O)NO)n2)cc1N | 1 nM | 0.8 nM | 0.9 nM | 1 nM | IC50 (Plasmodium falciparum [6]): 0.81 nM; CC50 [7]: 540 nM; selectivity ratio [8]: 670; CC50 [9]: 950 nM
7 | Nc1cccc(-c2cc(C(=O)NCCCCCCC(=O)NO)no2)c1 | 69.8 nM | 33.2 nM | 28 nM | 42.2 nM | –
8 | C[C@@H]1CC[C@H]2[C@@H](C)C(=O)O[C@@H]3O[C@@]4(C)CC[C@@H]1[C@]32OO4 | – | – | – | – | Activity (Plasmodium falciparum [10]): Active; inhibition [11]: inactive
9 | COc1ccc(-c2csc(NC(=O)CCCCCCC(=O)NO)n2)cc1N | 1.2 nM | 0.9 nM | 1 nM | 1 nM | IC50 (Plasmodium falciparum [6]): 0.9 nM; CC50 [7]: 3200 nM; selectivity ratio [8]: 3560; CC50 [9]: 950 nM
10 | CN(C)c1cccc(-c2csc(NC(=O)CCCCCCC(=O)NO)n2)c1 | 35.7 nM | 30.5 nM | 18.5 nM | 60.8 nM | –
11 | CCC(=O)CCCCC[C@@H]1NC(=O)[C@H]2CCCCN2C(=O)[C@H]([C@@H](C)CC)NC(=O)[C@H](Cc2cn(OC)c3ccccc23)NC1=O [APICIDIN] | – | – | – | – | MIC (Plasmodium falciparum [12]): 0.125 µg/mL (≈ 0.2 µM); Activity (Plasmodium falciparum [13]): Active
12 | [N-]=[N+]=Nc1cccc(-c2csc(NC(=O)CCCCCCC(=O)NO)n2)c1 | 17.8 nM | 9.7 nM | 8.8 nM | 19.3 nM | –
13 | Cc1sc(NC(=O)CCCCCCC(=O)NO)nc1-c1cccc(N)c1 | 7.2 nM | 8 nM | 4 nM | 6.1 nM | –
14 | Nc1cccc(-c2csc(NC(=O)CCCCc3cc(C(=O)NO)no3)n2)c1 | 72.1 nM | 58.5 nM | 79.7 nM | 150 nM | –
15 | Nc1cccc(-c2csc(NC(=O)CCCCCCC(=O)O)n2)c1 | > 1400 nM | > 1400 nM | 1400 nM | > 1400 nM | AUC (Mus musculus [14]): 400 ng·h/mL; AUC (Mus musculus [15]): 478 ng·h/mL
16 | Nc1cccc(-c2csc(NC(=O)CCCCCC(=O)NO)n2)c1 | 15.8 nM | 12.7 nM | 34.4 nM | 94.3 nM | –
17 | Nc1cc(-c2csc(NC(=O)CCCCCCC(=O)NO)n2)ccc1Cl | 1.7 nM | 1.7 nM | 1.6 nM | 1.4 nM | –
18 | O=C(CCCCCCC(=O)Nc1nc(-c2cccc(F)c2)cs1)NO | 14.2 nM | 11.8 nM | 7.7 nM | 15.8 nM | –
19 | O=C(CCCCCCC(=O)Nc1ccccc1)NO [VORINOSTAT] | – | – | – | – | CC50 [7]: 2200 nM; CC50 [9]: 950 nM
20 | Nc1cccc(-c2csc(C(=O)NCCCCCCC(=O)NO)n2)c1 | 39.5 nM | 42.4 nM | 60.7 nM | 170 nM | –
21 | Nc1cc(-c2csc(NC(=O)CCCCCCC(=O)NO)n2)ccc1F | 5 nM | 5.1 nM | 3.8 nM | 2.4 nM | –
22 | Cc1cccc(-c2csc(NC(=O)CCCCCCC(=O)NO)n2)c1 | 7.5 nM | 3.9 nM | 6 nM | 3.6 nM | –
23 | O=C(CCCCCCC(=O)Nc1nc(-c2cccc(O)c2)cs1)NO | 2.7 nM | 2.7 nM | 1.6 nM | 1.7 nM | –
24 | O=C(CCCCCCC(=O)Nc1nc(-c2ccc3ccccc3c2)cs1)NO | 6.4 nM | 3.3 nM | 5.9 nM | 3.1 nM | –
25 | O=C(CCCCCCC(=O)Nc1nc(-c2ccsc2)cs1)NO | 17 nM | 7.5 nM | 7.4 nM | 6.5 nM | –
